Results as given in ChEMBL document CHEMBL4513216, “Probing the Open Global Health Chemical Diversity Library for Multistage-Active Starting Points for Next-Generation Antimalarials” (ACS Infect Dis, 2020).

Assay: Toxicity liver stage against HepG2, at 10uM
Format: cell-based
Design: test concentration 10 uM, cell line HepG2-A16-CD81EGFP
Conditions: human, HepG2-A16-CD81EGFP cells; read-out: INHIBITION
Outline: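 Uninfected HepG2-A16-CD81EGFP cells, 3 × 10^3 per well, 1536-well, plated on prespotted compound at 10 μM final, parasite-free screening media added to match infected plates; puromycin 10 μM positive, DMSO 0.5% negative; run in parallel with 48 h PbLuc assay at 37 °C, 5% CO2; viability by CellTiter-Glo luminescence, normalized to controls.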

SMILES | cytotoxicity at 10 µM
O=C(O)c1ccc2c(c1)C1(CCCCC1)CN2C(=O)c1ccnnc1 | 3.59%
O=C(NCc1ccccn1)[C@@]12CCO[C@@H]1CCN(c1ncccn1)C2 | -98.4%
Cc1cc(C)nc(N2CCC(NCCSc3nnnn3C)CC2)n1 | -6.88%
CC(C)n1[nH]c(=O)c2c1NC(=O)CC2c1ccncc1 (stereo unspecified) | -4.66%
Cc1ccc(-c2noc(CN3CCn4c(nnc4C4CC4)C3)n2)cc1 | -9.04%
CCC[C@@H]1CN(Cc2ccc(C(F)(F)F)nc2)C[C@H]1NS(C)(=O)=O | 10.5%
CCN(C(=O)Cc1ccc(NC(=O)NC2CC2)cc1)c1ccccc1 | 7.84%
Cc1nnc(-c2cccc(N3CCC(NC4CCSC4)CC3)c2)s1 (stereo unspecified) | 0.276%
CC(=O)N[C@H]1CN(S(=O)(=O)N(C)Cc2ccccc2)C[C@@H]1C1CC1 | -144%
CC(=O)N1N=C(Cc2ccccc2)OC1C(=O)NCC(C)C (stereo unspecified) | -4.52%
Cc1cnc(N2C[C@@H]3CCN(CC4CC4)C(=O)[C@H]3C2)nc1 | 3.47%
COc1ccc(-c2ccnc(C3CCNCC3)c2)cc1 | -41.4%
c1ccc(CCCN2CC[C@H](c3nnc(-c4cccnc4)o3)C2)cc1 | -6.1%
Fc1ccc(CN2C[C@@H](OCc3ccccn3)[C@H]3COC[C@H]32)cc1 | -98.9%
CCC(c1ccccc1)N1CCN(CCO)CC1 (stereo unspecified) | -1.19%
CCOC(=O)c1n[nH]cc1-c1cncn1CCn1nc(C)c(Cl)c1C | -15.1%
CC(C)(C)CN(CCC#N)C(=O)Nc1cccc(N2CCNC2=O)c1 | -9.86%
Cn1cc(C(=O)N2CCN(c3ncccn3)CC2)ccc1=O | -7.82%
CC(C)n1cnnc1CNC(=O)c1cnc2ccccc2n1 | 7.01%
O=C(NS(=O)(=O)Cc1ccc(F)cc1)C1CCc2ccccc21 (stereo unspecified) | -13.1%
CC(C)c1nnc2n1CC(CNCc1ccc3c(c1)OCCO3)CC2 (stereo unspecified) | -5.92%
COc1c(F)cc(NC(=O)NCc2nncn2C2CC2)cc1F | -4.7%
CCc1ncc2c(n1)CN(CC(=O)Nc1cc(C)no1)CC2 | -16.9%

SMILES | cytotoxicity at 10 µM
O=C(CC1CC1)N1CCC2(CC1)CC(Oc1ccccc1)CO2 (stereo unspecified) | -0.82%
Cc1noc(CN2CCN(C(C)C(=O)NCc3cccs3)CC2)n1 (stereo unspecified) | 17.2%
CN1CCN(Cc2ccc(-c3ccc(-c4ccn[nH]4)cc3)nc2)CC1 | 3.61%
COCCNC(=O)C1CCCN(c2ccc3nncn3n2)C1 (stereo unspecified) | -0.302%
NC(=O)C1CCN(Cc2cc3c(cc2Br)OCCO3)C1 (stereo unspecified) | 0.641%
CO[C@H]1CO[C@@]2(CCCN(C(=O)C3=CCCCC3)C2)C1 | -9.95%
COCCN1CCC(NC(=O)Nc2cccc(F)c2)C1 (stereo unspecified) | -0.898%
Cc1nc(CC(=O)N2CCCN(c3ccc(C#N)cc3)CC2)cs1 | 2.37%
CCc1nc(C)c(CN2CCN(c3ncnc4scc(C)c34)CC2)[nH]1 | 16.4%
CC(C)(NC(=O)c1ccc(-c2ccc(F)cc2)s1)C(N)=O | -4.05%
COc1ccc(C(CO)NC(=O)Nc2cccc(C#N)c2)cc1 (stereo unspecified) | -17.9%
CCc1cnc(N)nc1N(C)CCc1cnn(C)c1 | 55.9%
CCCNC(=O)Cn1nc(C(C)C)c2cnn(C(C)(C)C)c2c1=O | -20%
Cc1cc(C)c(CNC(=O)N2CCCC2c2ccccc2)c(=O)[nH]1 (stereo unspecified) | -0.818%
Cc1nc(C)n(CC2CCCN2CCc2cccs2)n1 (stereo unspecified) | -3.51%
Cc1ccc(C(=O)N2C[C@H]3CC[C@@H](C2)N(CC2CCC2)C3)s1 | -4.2%
COCCN1C(=O)CO[C@H]2CN(S(=O)(=O)c3ccccc3)C[C@H]21 | -0.843%
Cc1nn(C)c(Cl)c1C1CCCN1C(=O)c1ccnn1C (stereo unspecified) | -4.87%
COc1ccc(OCC(=O)n2nc(C)c(C)c2C)cc1 | -6.32%
Cc1cnn(CC(=O)N2CCCN(Cc3cnn(C(C)C)c3)CC2)c1 | -12.3%
CNC(=O)[C@H]1CC[C@@H]2[C@@H](CCN2C(=O)N(C)C)O1 | 6.86%
CCC(=O)c1ccc(Br)cc1NN1c2cc(Br)ccc2C(=O)C1(C)OC (stereo unspecified) | 78.6%
CCC(CO)N(Cc1ccco1)C(=O)c1cccc(C)c1O (stereo unspecified) | 0.126%

SMILES | cytotoxicity at 10 µM
Cc1noc(-c2ccc(N(C)Cc3ccncc3C)nc2)n1 | -15.1%
NC(=O)C1CN(C(=O)Nc2ccccc2-c2cccs2)CCO1 (stereo unspecified) | -4.84%
COCc1cn([C@@H]2c3ccccc3C3(CCNCC3)[C@H]2O)nn1 | 1.2%
CN(CC(=O)N1CCCC1c1ccccn1)Cc1ccccc1 (stereo unspecified) | -0.51%
c1ccc(CN2CCOC3(COCCN(c4ncccn4)C3)C2)nc1 (stereo unspecified) | 8.28%
Cc1nc(-c2ccccc2C(=O)O)cc(C2CCN(C(C)C)C2)n1 (stereo unspecified) | -13.1%
CC(O)CN1CCC(CNCc2ccc(C(N)=O)cc2)CC1 (stereo unspecified) | -9.83%
O=C(c1c(F)cc(Br)cc1F)N1CCc2cnccc21 | -10.1%
Cc1nc(CNc2ccc(C(=O)NCc3ccco3)cc2C)no1 | 5.38%
O=C(Cc1cccnc1)N1C[C@H]2CC[C@@H](C1)N(Cc1ccccc1)C2=O | 7.93%
c1ccc(C2CCCN2Cc2nnnn2C2CC2)cc1 (stereo unspecified) | -5.04%
CCCc1cc(N2CCC(NC3CCS(=O)(=O)C3)CC2)nc(C)n1 (stereo unspecified) | -6.65%
CC(=O)Nc1nc(C(=O)N2CCCC(n3nc(C)nc3C)C2)cs1 (stereo unspecified) | -2.06%
NC(=O)Cc1csc(NC(=O)C2CSCCC(=O)N2)n1 (stereo unspecified) | 0.722%
Cn1nccc1CCNC(=O)[C@H]1CNC[C@H](C(=O)N2CCCC2)C1 | -133%
Cc1ccc(-c2noc(CN3CCc4nn(C)c(=O)cc4C3)n2)cc1 | -8.78%
CN(C)c1ncnc2c1CCN(CC1CCOCC1)CC2 | -69.6%
O=C(c1ccc2c(c1)OCO2)N1C[C@@H](CN2CCCCC2)[C@@H](CO)C1 | -4.06%
c1ccc(N2CCCC3(CCN(Cc4cccs4)C3)C2)nc1 (stereo unspecified) | 12.7%
CCC[C@@H]1CN(Cc2ccccc2-c2ccco2)C[C@H]1NC(C)=O | 20.9%
CN(C)CCOCC1CN(CCN(C)C)Cc2ccnn2C1 (stereo unspecified) | 0.656%
O=C(CCc1nc(Cl)n[nH]1)N1C[C@@H](CN2CCCCC2)[C@@H](CO)C1 | -0.104%
Cc1cn[nH]c1C1COCCN1Cc1c[nH]cn1 (stereo unspecified) | -1.3%

SMILES | cytotoxicity at 10 µM
N#CCCN1CCN(S(=O)(=O)c2ccc(Cl)s2)CC1 | 14.7%
CC(=O)c1cccc(NC(=O)CN2CCCC(C3OCCO3)C2)c1 (stereo unspecified) | -3.28%
COCCn1cc(NC(=O)NCC2CCN(c3ccccc3)C2)cn1 (stereo unspecified) | 2.21%
CN(C(=O)OC(C)(C)C)C1CCN(C(=O)c2cc(Cl)c[nH]2)C1 (stereo unspecified) | 2.5%
Cc1nc(CN2CCCC(NCc3c(C)nc4sccn34)C2)no1 (stereo unspecified) | 6.21%
c1coc(-c2nc(CN3CCn4c(nnc4C4CC4)C3)cs2)c1 | -4.64%
O=C(NC1CC(=O)N(C2CC2)C1)c1ccc(Cl)s1 (stereo unspecified) | 9.05%
O=C(c1cccnc1)N1CCOC(c2ccc(-c3cncnc3)cn2)C1 (stereo unspecified) | -16%
CCc1cnc(N)nc1NC(C)c1ccc(C)c(C)c1 (stereo unspecified) | 21.3%
Cc1nc(-c2ccc(F)c(F)c2)cc(C2CCNCC2)n1 | 2.04%
O=C(CCC1CCCO1)NCc1ccccc1Cn1cncn1 (stereo unspecified) | -4.05%
O=C(Cc1ccc(CO)cc1)N1CCN(CC2CC2)[C@@H]2CS(=O)(=O)C[C@@H]21 | -14.2%
CCC1c2ccccc2CCN1C(=O)c1ccc(OC)nn1 (stereo unspecified) | -12.8%
Cc1ccc(CN2CCC3(CC2)C(=O)N(CC(C)C)CCN3C)o1 | -0.508%
COc1cc(CNCCc2cnn(C)c2)cc2c1OCCO2 | -4.82%
Cc1nnc(N2CCCC3(CN(Cc4cnn(C)c4)CCO3)C2)o1 (stereo unspecified) | 4.12%
CS(=O)(=O)NCc1cnc2n1CCN(Cc1ccoc1)CC2 | -4.1%
COc1nn(C)cc1-c1nnc(SCc2cccnc2)n1C | -2.06%
CCNC(=O)CNC(=O)c1nc(C2CC2)n(-c2ccccc2Cl)n1 | 5.91%
NS(=O)(=O)CCN1CCN(c2ccccc2O)CC1 | 9.1%
Cc1oc(C(=O)O)cc1S(=O)(=O)Nc1ccc(Cl)c(F)c1 | -5.92%
Cc1cc(N(C)C)nc(N2CCCC2c2cc(C)on2)n1 (stereo unspecified) | -2.38%
CC(C)COC(C)C(=O)NCc1ccc(F)cc1 (stereo unspecified) | -2.9%

SMILES | cytotoxicity at 10 µM
Cc1cc(NC(C)C(=O)NCc2ccccc2)nc(-c2ccncc2)n1 (stereo unspecified) | 0.563%
Cc1cccnc1CN1CCN(C[C@]2(O)CCCN3CCCC[C@@H]32)CC1 | -0.418%
Cc1ccc(NC(=O)N(C)CC(O)COCCOC(C)C)c(Br)c1 (stereo unspecified) | 11.2%
O=C(c1ccnnc1)N1CCc2onc(CN3CCCC3)c2C1 | 7.31%
c1cnc(N2CCC3(CCN(CC4CCOC4)CC3)CC2)nc1 (stereo unspecified) | -1.22%
COCC1COCCC12CCN(CCc1ccccc1)CC2 (stereo unspecified) | -26%
O=C(CC1CCCCC1)N1CCC(c2ncc3c(n2)CCNC3)CC1 | -8.21%
Cc1nn(C)c(C)c1CNC1CCOc2ccccc21 (stereo unspecified) | 7.75%
OCCN1CCN(CCOCC(F)(F)F)CC1 | -4.47%
COc1ccccc1C(=O)Nc1c(C)cnn1CC1CC1 | -3.47%
O=C(NCCCN1CCN(c2ncccn2)CC1)NCC1CCOC1 (stereo unspecified) | -56.6%
CN(Cc1ccc(F)cc1)C(=O)c1ccoc1CN1CCNC(=O)C1 | -3.57%
NC(=O)c1c(NC(=O)CCC(=O)O)sc2c1CCc1ccccc1-2 | -1.99%
CN(CCCOc1ccc(F)cc1)S(=O)(=O)c1cnn(C)c1 | -0.336%
C1CN(CC2CCOCC2)Cc2c(CN3CCOCC3)nnn2C1 | -143%
CCOCC1CN(C(=O)N2CCCC2)Cc2cnn(C)c21 (stereo unspecified) | -0.96%
CC(=O)N1CCC(Cc2nccnc2-c2c(C)n[nH]c2C)C1 (stereo unspecified) | 10.7%
COCCN(Cc1c(C)nn(C)c1C)C(=O)C1COc2ccccc2C1 (stereo unspecified) | -3.87%
Cc1cc(CN(C)C(=O)NCC2CCS(=O)(=O)C2)no1 (stereo unspecified) | -0.874%
